According to ChEMBL document CHEMBL4627249, “New modification strategy of matrine as Hsp90 inhibitors based on its specific L conformation for cancer treatment” (Bioorg Med Chem, 2020):
Calls of active or inactive are those of the source. The rule behind the calls is not given here.

Key:
[1] = molecular target: T1, Heat shock protein HSP90 (Homo sapiens) (UniProt P07900+P08238)
MDA-MB-231 = assay: Antiproliferative activity against human MDA-MB-231 cells assessed as reduction in cell viability after 48 hrs by MTT assay; format: functional, cell-based; conditions: MDA-MB-231, 48 h
HeLa [2] = assay: Antiproliferative activity against human HeLa cells assessed as reduction in cell viability after 48 hrs by MTT assay; format: functional, cell-based
Summary of the method: (§1)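 HepG2 or HeLa cells in DMEM with 10% FBS and 1% penicillin-streptomycin were preincubated 24 h (37 °C, 5% CO2). They were then exposed for 48 h to 1, 5, 10, 20, 50 and 100 µM, diluted in medium from DMSO stocks. MTT (5 mg/mL, 20 µL) was added for 4 h, formazan dissolved in DMSO, and A490 read. Each concentration was run in triplicate. IC50 is the mean from dose-response curves of at least three independent experiments; cisplatin was the positive control.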

HepG2 = assay: Antiproliferative activity against human HepG2 cells assessed as reduction in cell viability after 48 hrs by MTT assay; format: functional, cell-based; conditions: HepG2, 48 h
Summary of the method: as §1

HeLa [3] = assay: Cell cycle arrest in human HeLa cells assessed as accumulation of cells at G0/G1 phase at 5 uM after 48 hrs by RNase/PI-staining based flow cytometric analysis (reference value: 71.07 %); format: functional
HeLa [4] = assay: Cell cycle arrest in human HeLa cells assessed as accumulation of cells at S phase at 20 uM after 48 hrs by RNase/PI-staining based flow cytometric analysis (reference value: 17.24 %); format: functional
HeLa [5] = assay: Induction of apoptosis in human HeLa cells assessed as viable cells at 10 uM after 48 hrs by Annexin V/propidium iodide staining based assay (reference value: 95.03 %); format: functional; conditions: read-out: Activity
Summary of the method: (§2)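 HeLa cells were seeded at 2 × 10^5 per well in six-well plates and left overnight. They were then treated with 5, 10 or 20 µM for 48 h. Annexin V-FITC/PI staining was done with a commercial kit per its instructions. Early and late apoptotic fractions are given as cumulative percentages relative to untreated control.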

HeLa [6] = assay: Induction of apoptosis in human HeLa cells assessed as early apoptotic cells at 10 uM after 48 hrs by Annexin V/propidium iodide staining based assay (reference value: 3.22 %); format: functional
Summary of the method: as §2

HeLa [7] = assay: Induction of apoptosis in human HeLa cells assessed as late apoptotic cells at 20 uM after 48 hrs by Annexin V/propidium iodide staining based assay (reference value: 1.75 %); format: functional
Summary of the method: as §2

HeLa [8] = assay: Induction of apoptosis in human HeLa cells assessed as increase in Bax protein expression after 48 hrs by Western blot analysis; format: functional, cell-based
Summary of the method: (§3)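 HeLa cells were treated 48 h with 12.5, 25 or 50 µM, or with DMSO vehicle. Cells were lysed 30 min in RIPA buffer with protease inhibitor cocktail and spun at 12,000 rpm for 15 min at 4 °C. Proteins were run on 6-15% SDS-PAGE and moved to nitrocellulose. Membranes were blocked in 5% non-fat milk in TBS, probed with primary and secondary antibodies, and imaged by chemiluminescence.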

HeLa [9] = assay: Cell cycle arrest in human HeLa cells assessed as accumulation of cells at S phase at 5 uM after 48 hrs by RNase/PI-staining based flow cytometric analysis (reference value: 17.24 %); format: functional
HeLa [10] = assay: Induction of apoptosis in human HeLa cells assessed as viable cells at 20 uM after 48 hrs by Annexin V/propidium iodide staining based assay (reference value: 95.03 %); format: functional; conditions: read-out: Activity
Summary of the method: as §2

HeLa [11] = assay: Induction of apoptosis in human HeLa cells assessed as increase in ratio of Bax to Bcl-2 protein expression 12.5 to 50 uM after 48 hrs by Western blot analysis; format: functional, cell-based
Summary of the method: as §3

HeLa [12] = assay: Cell cycle arrest in human HeLa cells assessed as accumulation of cells at S phase after 48 hrs by RNase/PI-staining based flow cytometric analysis; format: functional
HeLa [13] = assay: Induction of apoptosis in human HeLa cells assessed as increase in cleaved caspase 3 protein expression after 48 hrs by Western blot analysis; format: functional, cell-based
Summary of the method: as §3

HeLa [14] = assay: Cell cycle arrest in human HeLa cells assessed as accumulation of cells at G2/M phase at 20 uM after 48 hrs by RNase/PI-staining based flow cytometric analysis (reference value: 11.69 %); format: functional
HeLa [15] = assay: Induction of apoptosis in human HeLa cells assessed as necrotic cells at 20 uM after 48 hrs by Annexin V/propidium iodide staining based assay (reference value: 0 %); format: functional
Summary of the method: as §2

HeLa [16] = assay: Induction of apoptosis in human HeLa cells assessed as early apoptotic cells at 5 uM after 48 hrs by Annexin V/propidium iodide staining based assay (reference value: 3.22 %); format: functional
Summary of the method: as §2

HeLa [17] = assay: Cell cycle arrest in human HeLa cells assessed as accumulation of cells at G0/G1 phase at 20 uM after 48 hrs by RNase/PI-staining based flow cytometric analysis (reference value: 71.07 %); format: functional
HeLa [18] = assay: Cell cycle arrest in human HeLa cells assessed as accumulation of cells at G2/M phase at 10 uM after 48 hrs by RNase/PI-staining based flow cytometric analysis (reference value: 11.69 %); format: functional
HeLa [19] = assay: Induction of apoptosis in human HeLa cells assessed as early apoptotic cells at 20 uM after 48 hrs by Annexin V/propidium iodide staining based assay (reference value: 3.22 %); format: functional
Summary of the method: as §2

HeLa [20] = assay: Induction of apoptosis in human HeLa cells assessed as necrotic cells at 10 uM after 48 hrs by Annexin V/propidium iodide staining based assay (reference value: 0 %); format: functional
Summary of the method: as §2

HeLa [21] = assay: Cell cycle arrest in human HeLa cells assessed as accumulation of cells at G2/M phase at 5 uM after 48 hrs by RNase/PI-staining based flow cytometric analysis (reference value: 11.69 %); format: functional
HeLa [22] = assay: Cell cycle arrest in human HeLa cells assessed as accumulation of cells at S phase at 10 uM after 48 hrs by RNase/PI-staining based flow cytometric analysis (reference value: 17.24 %); format: functional
HeLa [23] = assay: Cell cycle arrest in human HeLa cells assessed as accumulation of cells at G0/G1 phase at 10 uM after 48 hrs by RNase/PI-staining based flow cytometric analysis analysis (reference value: 71.07 %); format: functional
HeLa [24] = assay: Induction of apoptosis in human HeLa cells assessed as decrease in protected caspase 3 protein expression after 48 hrs by Western blot analysis; format: functional, cell-based
Summary of the method: as §3

HeLa [25] = assay: Induction of apoptosis in human HeLa cells assessed as accumulation of […] cells at 5 uM after 48 hrs by Annexin V/propidium iodide staining based assay (reference value: 0 %); format: functional
Summary of the method: as §2

HeLa [26] = assay: Induction of apoptosis in human HeLa cells assessed as decrease in Bcl-2 protein expression after 48 hrs by Western blot analysis; format: functional, cell-based
Summary of the method: as §3

HeLa [27] = assay: Induction of apoptosis in human HeLa cells assessed as late apoptotic cells at 10 uM after 48 hrs by Annexin V/propidium iodide staining based assay (reference value: 1.75 %); format: functional
Summary of the method: as §2

[28] = molecular target: T1, Heat shock protein HSP90 (Homo sapiens); assay: Inhibition of Hsp90 in human Hela cells assessed as down regulation of Hsp90 protein expression at 12.5 uM to 50 uM after 48 hrs by Western blot analysis; format: cell-based
Summary of the method: as §3

HeLa [29] = assay: Induction of apoptosis in human HeLa cells assessed as viable cells at 5 uM after 48 hrs by Annexin V/propidium iodide staining based assay (reference value: 95.03 %); format: functional; conditions: read-out: Activity
Summary of the method: as §2

HeLa [30] = assay: Induction of apoptosis in human HeLa cells assessed as late apoptotic cells at 5 uM after 48 hrs by Annexin V/propidium iodide staining based assay (reference value: 1.75 %); format: functional
Summary of the method: as §2

With `c1ccc(-c2ccc(/N=C3\CCC[C@@H]4[C@H]5CCCN6CCC[C@@H](CN34)[C@@H]56)cc2)cc1` the ΔTm [1] was -4.91 °C, the IC50 (MDA-MB-231) was 24.6 µM and the IC50 (HeLa [2]) was 23.7 µM. It also gave an IC50 (HepG2) of 11 µM.

Work on `c1ccc(Oc2ccc(/N=C3\CCC[C@@H]4[C@H]5CCCN6CCC[C@@H](CN34)[C@@H]56)cc2)cc1` yielded a ΔTm [1] of -1.3 °C, an IC50 (MDA-MB-231) of 55.2 µM and an IC50 (HeLa [2]) of 33.7 µM. It also gave an IC50 (HepG2) of 51.3 µM.

In the case of `COc1ccc2nc3c(c(N)c2c1)CC[C@@H]1[C@H]2CCCN4CCC[C@@H](CN31)[C@@H]24`, the ΔTm [1] is reported as -5.48 °C, the IC50 (MDA-MB-231) is reported as 21.2 µM and the IC50 (HeLa [2]) is reported as 18 µM. For the same molecule, the IC50 (HepG2) was 10.9 µM.

In the case of `c1ccc(/N=C2\CCC[C@@H]3[C@H]4CCCN5CCC[C@@H](CN23)[C@@H]45)cc1`, the ΔTm [1] is reported as -0.57 °C, the IC50 (MDA-MB-231) is reported as > 100 µM and the IC50 (HeLa [2]) is reported as > 100 µM. The IC50 (HepG2) was > 100 µM.

With `Nc1c2c(nc3ccc(F)cc13)N1C[C@@H]3CCCN4CCC[C@@H]([C@H]34)[C@H]1CC2` the ΔTm [1] was -2.3 °C, the IC50 (MDA-MB-231) was 37.3 µM and the IC50 (HeLa [2]) was 18.8 µM. It also gave an IC50 (HepG2) of 13.1 µM.

Work on `Nc1c2c(nc3ccccc13)N1C[C@@H]3CCCN4CCC[C@@H]([C@H]34)[C@H]1CC2` yielded a ΔTm [1] of -3.12 °C, an IC50 (MDA-MB-231) of 22.2 µM and an IC50 (HeLa [2]) of 23.3 µM. The IC50 (HepG2) was 14.3 µM.

Work on `Nc1c2c(nc3ccc(C(F)(F)F)cc13)N1C[C@@H]3CCCN4CCC[C@@H]([C@H]34)[C@H]1CC2` yielded an Activity (HeLa [3]) of 65.53%, an Activity (HeLa [4]) of 40.12% and a viability at 10 µM (HeLa [5]) of 50.1%. It also gave an Activity (HeLa [6]) of 28.57%, an Activity (HeLa [7]) of 21.17% and a ΔTm [1] of 10.9 °C. The Activity (HeLa [8]) was “Dose-dependent effect”, the Activity (HeLa [9]) was 21.64% and the viability at 20 µM (HeLa [10]) was 38.1%. For the same molecule, the Activity (HeLa [11]) was “Active”, the Activity (HeLa [12]) was “Dose-dependent effect” and the Activity (HeLa [13]) was “Dose-dependent effect”. It also gave an Activity (HeLa [14]) of 2.93%, an IC50 (MDA-MB-231) of 22.1 µM and an IC50 (HeLa [2]) of 19.6 µM. For the same molecule, the Activity (HeLa [15]) was 2.62%, the Activity (HeLa [16]) was 17.51% and the Activity (HeLa [17]) was 56.95%. The Activity (HeLa [18]) was 10.86%, the Activity (HeLa [19]) was 38.07% and the Activity (HeLa [20]) was 4.06%. It also gave an Activity (HeLa [21]) of 12.83%, an Activity (HeLa [22]) of 26.67% and an Activity (HeLa [23]) of 62.47%. For the same molecule, the Activity (HeLa [24]) was “Dose-dependent effect”, the Activity (HeLa [25]) was 8.79% and the Activity (HeLa [26]) was “Dose-dependent effect”. The Activity (HeLa [27]) was 17.3%, the IC50 (HepG2) was 16.1 µM and the inhibition [28] was “Active”. The viability at 5 µM (HeLa [29]) was 72% and the Activity (HeLa [30]) was 8.79%.

In the case of `O=C1CCCC[C@@H]2[C@H]3CCCN4CCC[C@@H](CN12)[C@@H]34`, the IC50 (MDA-MB-231) is reported as > 100 µM, the IC50 (HeLa [2]) is reported as > 100 µM and the IC50 (HepG2) is reported as > 100 µM.

With `Clc1ccc(/N=C2\CCC[C@@H]3[C@H]4CCCN5CCC[C@@H](CN23)[C@@H]45)cc1` the deltaTm [1] was “inactive”, the IC50 (MDA-MB-231) was 73.4 µM and the IC50 (HeLa [2]) was > 100 µM. For the same molecule, the IC50 (HepG2) was > 100 µM.

With `CCOc1ccc(/N=C2\CCC[C@@H]3[C@H]4CCCN5CCC[C@@H](CN23)[C@@H]45)cc1` the ΔTm [1] was 0 °C, the IC50 (MDA-MB-231) was > 100 µM and the IC50 (HeLa [2]) was > 100 µM. It also gave an IC50 (HepG2) of 97.5 µM.
